{"data": "Published values gathered from unrelated publications", "cell line": "A549", "read-out": "cell growth or viability", "note": "Compare with care: the assays were run in different laboratories."}
{"SMILES": "CC[C@@]1(OC(=O)[C@@H]2CCCN2)C(=O)OCc2c1cc1n(c2=O)Cc2cc3cc4c(cc3nc2-1)OCO4", "method": "MTT", "measurement": "IC50", "value": "0.031 µM"}
{"SMILES": "O=C(c1ccc(F)cc1)c1c[nH]c2ncc(-c3ccnc(N4CCNCC4)c3)cc12", "method": "MTT", "concentration": "10 µM", "time": "48 h", "measurement": "viability", "value": "101%"}
{"SMILES": "COc1cc([C@@H]2c3cc4c(cc3[C@H](O)[C@H]3COC(=O)[C@H]23)OCO4)cc(OC)c1OC", "method": "MTT", "time": "72 h", "measurement": "EC50", "value": "0.024 µM"}
{"SMILES": "O=C(N/N=C1\\C(=O)N(Cc2ccccc2)c2ccc(Br)cc21)c1cc2ccccc2[nH]1", "concentration": "30 µM", "measurement": "inhibition", "value": "96.1%"}
{"SMILES": "O=C(c1ccc(F)cc1)c1c[nH]c2ncc(-c3ccc(N4CCNCC4)nc3)cc12", "method": "MTT", "concentration": "10 µM", "time": "48 h", "measurement": "viability", "value": "94.7%"}
{"SMILES": "N#Cc1ccc(CN2C(=O)/C(=N\\NC(=O)c3cc4ccccc4[nH]3)c3ccccc32)cc1", "concentration": "30 µM", "measurement": "inhibition", "value": "94.6%"}
{"SMILES": "COc1ccc(C(=O)c2c[nH]c3ncc(-c4ccc(N5CCN(C(=O)OC(C)(C)C)CC5)nc4)cc23)cc1", "method": "MTT", "concentration": "10 µM", "time": "48 h", "measurement": "viability", "value": "88.1%"}
{"SMILES": "CN1C[C@H](C(=O)N[C@]2(C)O[C@@]3(O)[C@@H]4CCCN4C(=O)[C@H](Cc4ccccc4)N3C2=O)C=C2c3cccc4[nH]cc(c34)C[C@H]21", "method": "MTT", "time": "72 h", "measurement": "EC50", "value": "13 µM"}
{"SMILES": "N.N.[Cl][Pt][Cl]", "method": "MTT", "measurement": "GI50", "value": "14.3 µM"}
{"SMILES": "Cc1c(Cc2cccc(N(C)S(=O)(=O)CCCNCCCC(=O)N3CCN(c4ccc(Nc5c(C(N)=O)cnc6ccc(-c7cnc8ccccc8c7)cc56)cc4C(F)(F)F)CC3)c2)c(=O)oc2cc(OC(=O)N(C)C)ccc12", "method": "CCK-8", "measurement": "GI50", "value": "4.66 µM"}
{"SMILES": "O=C(N/N=C1\\C(=O)N(Cc2ccccc2)c2ccc(Cl)cc21)c1cc2ccccc2[nH]1", "concentration": "30 µM", "measurement": "inhibition", "value": "99.7%"}
{"SMILES": "CCOC(=O)CCn1cc(C(=O)c2ccc(F)cc2)c2cc(-c3ccc(N4CCN(C(=O)OC(C)(C)C)CC4)nc3)cnc21", "method": "MTT", "concentration": "10 µM", "time": "48 h", "measurement": "viability", "value": "90.2%"}
{"SMILES": "C[C@]12CC[C@H](O)C[C@H]1CC[C@@H]1[C@@H]2C[C@@H](O)[C@]2(C)[C@@H](C3=CC(=O)OC3)CC[C@]12O", "method": "MTT", "concentration": "5 µM", "time": "24 h", "measurement": "inhibition", "value": "72.3%"}
{"SMILES": "O=C(N/N=C1\\C(=O)N(Cc2ccc(Cl)cc2)c2ccccc21)c1cc2ccccc2[nH]1", "concentration": "30 µM", "measurement": "inhibition", "value": "96.9%"}
{"SMILES": "CC(=O)O[C@H]1C[C@H](O[C@H]2[C@@H](O)C[C@H](O[C@H]3[C@@H](O)C[C@H](O[C@H]4CC[C@@]5(C)[C@H](CC[C@@H]6[C@@H]5C[C@@H](O)[C@]5(C)[C@@H](C7=CC(=O)OC7)CC[C@]65O)C4)O[C@@H]3C)O[C@@H]2C)O[C@H](C)[C@H]1O", "method": "MTT", "concentration": "5 µM", "time": "24 h", "measurement": "inhibition", "value": "73.9%"}
{"SMILES": "CS(=O)(=O)N1CCN(c2ccc(-c3cnc4[nH]cc(C(=O)c5ccc(F)cc5)c4c3)cn2)CC1", "method": "MTT", "concentration": "10 µM", "time": "48 h", "measurement": "viability", "value": "97.3%"}
{"SMILES": "O=C(N/N=C1\\C(=O)N(Cc2ccccc2)c2ccccc21)c1cc2ccccc2[nH]1", "concentration": "30 µM", "measurement": "inhibition", "value": "98.4%"}
{"SMILES": "N.N.[Cl][Pt][Cl]", "method": "SRB", "time": "72 h", "measurement": "EC50", "value": "4.5 µM"}
